In assay [1] the test system is Klebsiella pneumoniae. Kind of assay: Inhibition of Klebsiella pneumonia beta lactamase NDM1 transfected in negative Escherichia coli SNO3 cells assessed as substrate hydrolysis using nitrocefin as substrate at 250 uM incubated for 20 mins measured every 1 mins for 3 hrs by cell-based microplate spectrophotometry analysis relative to control. In outline: (§1)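 E. coli SNO3 (β-lactamase-negative) carrying pET26b(+) with blaVIM-2, blaGIM-1 or blaNDM-1; overnight culture adjusted to OD600 1 in LB, inhibitor 250 µM final, IPTG 0.8 mM final, 37 °C 20 min with shaking to induce. Nitrocefin added (1.6 mM final, in 50 mM HEPES pH 7.2, 100 µM ZnCl2), A482 read each minute for 3 h; duplicates.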

The target in assay [2] is GIM-1 protein (Pseudomonas aeruginosa) (UniProt Q704V1). Kind of assay: Inhibition of Pseudomonas aeruginosa beta lactamase GIM-1 transfected in negative Escherichia coli SNO3 cells assessed as substrate hydrolysis using nitrocefin as substrate at 250 uM incubated for 20 mins measured every 1 mins for 3 hrs by cell-based microplate spectrophotometry analysis relative to control. In outline:
as §1

A short description of assay [3]: Inhibition of beta lactamase NDM1 in Klebsiella pneumoniae in presence of imipenem as reporter substrate measured after 5 mins by microplate spectrophotometry analysis. A digest of the protocol: (§2)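 Purified recombinant enzyme (1 nM GIM-1 or NDM-1) in 50 mM HEPES pH 7.2, 100 µM ZnCl2, 400 µg/ml BSA, preincubated with inhibitor at 16 concentrations (0–250 µM) for 5 min at 25 °C. Reporter substrate added at 100 µM: nitrocefin for GIM-1 (A482), imipenem for NDM-1 (A300). Triplicates; IC50 from initial velocities by log[inhibitor]–response fit.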

Assay [4] concerns the target Beta-lactamase VIM-2 (Pseudomonas aeruginosa) (UniProt Q9K2N0). Description: Inhibition of Pseudomonas aeruginosa 3015473 beta lactamase VIM-2 transfected in negative Escherichia coli SNO3 cells assessed as substrate hydrolysis using nitrocefin as substrate at 250 uM incubated for 20 mins measured every 1 mins for 3 hrs by cell-based microplate spectrophotometry analysis relative to control. A digest of the protocol:
as §1

Assay [5] deals with Beta-lactamase VIM-2 (Pseudomonas aeruginosa, UniProt Q9K2N0). Kind of assay: Inhibition of beta lactamase VIM-2 in Pseudomonas aeruginosa 3015473 in presence of nitrocefin as reporter substrate measured after 5 mins by microplate spectrophotometry analysis. A digest of the protocol: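 Purified VIM-2 at 1 nM in 50 mM HEPES pH 7.2 with 100 µM ZnCl2 and 400 µg/ml BSA, preincubated with inhibitor (sixteen concentrations, 0–250 µM) for 5 min at 25 °C. Then 100 µM nitrocefin was added and absorbance was followed at 482 nm. Points were run in triplicate, and IC50 was taken from initial velocities by log[inhibitor]–response fitting.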

The target of assay [6] is GIM-1 protein (Pseudomonas aeruginosa, UniProt Q704V1). Kind of assay: Inhibition of beta lactamase GIM-1 in Pseudomonas aeruginosa in presence of nitrocefin as reporter substrate measured after 5 mins by microplate spectrophotometry analysis. In outline:
as §2

For assay [7], the target named is Beta-lactamase VIM-2 (Pseudomonas aeruginosa) (UniProt Q9K2N0). Description: Synergistic Inhibition of beta lactamase VIM-2 in Pseudomonas aeruginosa K34-7 assessed colony formation by visual inspection in presence of 50 microM 2,5-Dichloro-N-((4-((cyclohexylamino)methyl)-1H-1,2,3-triazol-5-yl)methyl)benzenesulfonamide incubated for 20 hrs by two-fold dilution method. In outline: (§3)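 Broth microdilution in Mueller Hinton broth against clinical isolates (P. aeruginosa VIM-2, K. pneumoniae NDM-1, E. coli VIM-29). Meropenem 2-fold series 256–0.0625 µg/mL, with inhibitor at 50 or 125 µM final; 5% DMSO control. Inoculum from 0.5 McFarland suspension in 0.85% NaCl diluted in MH broth, CFU checked on MH agar. 37 °C for 20 h; MIC read visually.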

The test system of assay [8] is Escherichia coli. Kind of assay: Synergistic Inhibition of beta lactamase VIM-29 in Escherichia coli 50639799 assessed colony formation by visual inspection in presence of 50 microM 2,5-Dichloro-N-((4-((cyclohexylamino)methyl)-1H-1,2,3-triazol-5-yl)methyl)benzenesulfonamide incubated for 20 hrs by two-fold dilution method. A digest of the protocol: as §3
For assay [9], the target named is Metallo-beta-lactamase type 2 (Klebsiella pneumoniae) (UniProt C7C422). Kind of assay: Synergistic Inhibition of beta lactamase NDM1 in Klebsiella pneumoniae K66-45 assessed colony formation by visual inspection in presence of 125 microM N-((4-((cyclohexylamino)methyl)-1H-1,2,3-triazol-5-yl)methyl)-4-iodobenzenesulfonamide incubated for 20 hrs by two-fold dilution method. A digest of the protocol: as §3

Assay [10] addresses Beta-lactamase VIM-2 (Pseudomonas aeruginosa) (UniProt Q9K2N0). Kind of assay: Inhibition of beta lactamase VIM-2 in Pseudomonas aeruginosa K34-7 assessed colony formation by visual inspection incubated for 20 hrs by two-fold dilution method. In outline: as §3
The target is the same in assay [11]. Kind of assay: Synergistic Inhibition of beta lactamase VIM-2 in Pseudomonas aeruginosa K34-7 assessed colony formation by visual inspection in presence of 125 microM N-((4-((cyclohexylamino)methyl)-1H-1,2,3-triazol-5-yl)methyl)-4-iodobenzenesulfonamide incubated for 20 hrs by two-fold dilution method. In outline: as §3
Assay [12] concerns the target Metallo-beta-lactamase type 2 (Klebsiella pneumoniae) (UniProt C7C422). Description: Synergistic Inhibition of beta lactamase NDM1 in Klebsiella pneumoniae K66-45 assessed colony formation by visual inspection in presence of 125 microM N-((4-((adamantylamino)methyl)-1H-1,2,3-triazol-5-yl)methyl)-4-iodobenzenesulfonamide incubated for 20 hrs by two-fold dilution method. A digest of the protocol: as §3

Assay [13] concerns Escherichia coli. Kind of assay: Inhibition of beta lactamase VIM-29 in Escherichia coli 50639799 assessed colony formation by visual inspection incubated for 20 hrs by two-fold dilution method. In outline:
as §3

Assay [14] deals with Metallo-beta-lactamase type 2 (Klebsiella pneumoniae) (UniProt C7C422). Kind of assay: Inhibition of beta lactamase NDM1 in Klebsiella pneumoniae K66-45 assessed colony formation by visual inspection incubated for 20 hrs by two-fold dilution method. A digest of the protocol:
as §3

The target is the same in assay [15]. Kind of assay: Synergistic Inhibition of beta lactamase NDM1 in Klebsiella pneumoniae K66-45 assessed colony formation by visual inspection in presence of 50 microM (5-((4-iodophenylsulfonamido)methyl)-1H-1,2,3-triazol-4-yl)methyl acetate incubated for 20 hrs by two-fold dilution method. In outline:
as §3

Assay [16] shares this target. Description: Synergistic Inhibition of beta lactamase NDM1 in Klebsiella pneumoniae K66-45 assessed colony formation by visual inspection in presence of 50 microM 2,5-Dichloro-N-((4-((cyclohexylamino)methyl)-1H-1,2,3-triazol-5-yl)methyl)benzenesulfonamide incubated for 20 hrs by two-fold dilution method. In outline:
as §3

Assay [17] addresses Beta-lactamase VIM-2 (Pseudomonas aeruginosa) (UniProt Q9K2N0). Kind of assay: Synergistic Inhibition of beta lactamase VIM-2 in Pseudomonas aeruginosa K34-7 assessed colony formation by visual inspection in presence of 50 microM (5-((4-iodophenylsulfonamido)methyl)-1H-1,2,3-triazol-4-yl)methyl acetate incubated for 20 hrs by two-fold dilution method. A digest of the protocol: as §3

Assay [18] has as its system Escherichia coli. Description: Synergistic Inhibition of beta lactamase VIM-29 in Escherichia coli 50639799 assessed colony formation by visual inspection in presence of 50 microM (5-((4-iodophenylsulfonamido)methyl)-1H-1,2,3-triazol-4-yl)methyl acetate incubated for 20 hrs by two-fold dilution method. A digest of the protocol: as §3
For assay [19], the target named is Beta-lactamase VIM-2 (Pseudomonas aeruginosa) (UniProt Q9K2N0). Description: Synergistic Inhibition of beta lactamase VIM-2 in Pseudomonas aeruginosa K34-7 assessed colony formation by visual inspection in presence of 125 microM N-((4-((adamantylamino)methyl)-1H-1,2,3-triazol-5-yl)methyl)-4-iodobenzenesulfonamide incubated for 20 hrs by two-fold dilution method. In outline: as §3

This passage reports inhibition, IC50 and MIC results from ChEMBL document CHEMBL4725280, “Structural studies of triazole inhibitors with promising inhibitor effects against antibiotic resistance metallo-β-lactamases” (Bioorg Med Chem, 2020).

By inhibition is commonly meant the share of the control response that was lost under treatment. By IC50 is commonly meant the concentration at which inhibition is half-maximal.

SMILES strings stand for the structures. Converted amounts (≈) assume the structure as drawn. The source made the active and inactive calls. No cut-off for these calls is given here. Bounds are passed on as bounds.

Sequence of GIM-1 protein (Pseudomonas aeruginosa) (Q704V1 as listed by the source): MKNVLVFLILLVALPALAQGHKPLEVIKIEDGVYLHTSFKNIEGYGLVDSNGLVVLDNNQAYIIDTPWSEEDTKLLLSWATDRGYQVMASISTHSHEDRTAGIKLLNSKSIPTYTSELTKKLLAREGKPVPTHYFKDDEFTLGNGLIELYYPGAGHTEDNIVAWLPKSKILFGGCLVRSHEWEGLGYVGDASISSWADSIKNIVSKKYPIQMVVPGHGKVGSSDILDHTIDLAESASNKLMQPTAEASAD
Sequence of GIM-1 protein (Q704V1 whole entry): as the sequence (Q704V1 as listed by the source) above
Sequence of Metallo-beta-lactamase type 2 (Klebsiella pneumoniae) (C7C422 whole entry): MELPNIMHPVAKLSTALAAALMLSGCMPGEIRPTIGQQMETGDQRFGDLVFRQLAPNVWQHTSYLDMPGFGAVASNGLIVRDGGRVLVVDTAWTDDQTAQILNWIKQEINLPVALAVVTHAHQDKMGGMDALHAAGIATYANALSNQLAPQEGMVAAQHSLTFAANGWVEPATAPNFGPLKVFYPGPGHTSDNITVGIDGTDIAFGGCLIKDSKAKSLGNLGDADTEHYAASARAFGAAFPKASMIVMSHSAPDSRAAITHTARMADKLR

For `CC(C)OCc1nn[nH]c1CNS(=O)(=O)c1ccc(I)cc1`, the inhibition entry in assay [1] is “inactive”. Moreover, the inhibition amounted to 11% in [2] and 85% in assay [4]. The figures for the IC50 entry in [3], in [5] (read-out: IC50) and in assay [6] (read-out: IC50) were “Not Active”, 0.53 µM and 193 µM, respectively.

For `C[C@@H](O)[C@H]1C(=O)N2C(C(=O)O)=C(S[C@@H]3CN[C@H](C(=O)N(C)C)C3)[C@H](C)[C@H]12`, the MIC in assay [7] was determined as 8 µg/mL; in assay [8] it was 16 µg/mL; in [9], 64 µg/mL; in [10], 64 µg/mL (≈ 167 µM); in [11], 8 µg/mL; in [12] it was 32 µg/mL. The MIC in assay [13] turned out to be 16 µg/mL (≈ 41.7 µM); in assay [14], 32 µg/mL (≈ 83.4 µM); in assay [15] it was 64 µg/mL; in [16], 32 µg/mL; in assay [17] it was 1 µg/mL; in [18] it was 1 µg/mL. Besides, the MIC in assay [19] was found to be 16 µg/mL.

For the molecule `Cc1ccc(S(=O)(=O)NCc2[nH]nnc2COC(C)(C)C)cc1`, the inhibition entry in assay [1] is “inactive”. For the same molecule, the results for the inhibition in [2] and in assay [4] were 4.5% and 60%, respectively. Moreover, the IC50 in assay [3] (read-out: IC50) stood at 142 µM; in assay [5] (read-out: IC50) it was 7.2 µM; in assay [6] (read-out: IC50), 128 µM.

As for `O=S(=O)(NCc1[nH]nnc1CNCc1ccccc1)c1ccc(I)cc1`, the IC50 result in assay [5] is “Nd(Insoluble)”.

In the case of `COc1ccc(CSCc2nn[nH]c2CNS(=O)(=O)c2ccc(I)cc2)cc1`, the inhibition in assay [1] is 34%; in assay [2] it was 33%; in assay [4] it was 45%. The IC50 was determined as 21 µM in assay [5] (read-out: IC50) and 227 µM in assay [6] (read-out: IC50).

For `O=S(=O)(NCc1[nH]nnc1CNC12CC3CC(CC(C3)C1)C2)c1cc(Cl)ccc1Cl`, the inhibition result in assay [1] and in assay [4] was “inactive” each time. The inhibition in assay [2] is 21%. Further, the IC50 in assay [5] (read-out: IC50) is 0.12 µM; in assay [6], “Nd(Insoluble)”.

Take `NCc1nn[nH]c1CNS(=O)(=O)c1ccccc1`: the inhibition result in assay [1] and in assay [2] was “inactive” each time. The IC50 entry in assay [3] was “Not Active”; in assay [5] (read-out: IC50) it was 23 µM; in [6], “Not Active”. Further, the inhibition in [4] was 29%.

As for `O=S(=O)(NCc1[nH]nnc1CNC(c1ccccc1)(c1ccccc1)c1ccccc1)c1ccc(I)cc1`, in [1], the inhibition result was “inactive”. Further, the values for the inhibition in [2] and in assay [4] were 3% and 19%, respectively. The IC50 in assay [3] (read-out: IC50) was 81 µM; in [5] (read-out: IC50), greater than 250 µM; in [6] (read-out: IC50), 353 µM.

As to `O=S(=O)(NCc1[nH]nnc1CNC1CCCCC1)c1ccc(I)cc1`, in assay [1], the inhibition entry was “inactive”. Besides, the figures for the inhibition in assay [2] and in [4] were 3% and 95%, respectively. Besides, the IC50 in assay [3] (read-out: IC50) amounted to 148 µM; in assay [5] (read-out: IC50), 0.067 µM; in [6] (read-out: IC50) it was 69 µM.

Consider `O=S(=O)(NCc1[nH]nnc1CNC12CC3CC(CC(C3)C1)C2)c1ccc(I)cc1`, for which the inhibition in assay [1] stood at 17%; in [2], 22%; in assay [4] it was 96%. For the same molecule, the IC50 was 0.16 µM in [5] (read-out: IC50) and 18 µM in [6] (read-out: IC50).

Take `Cc1ccc(S(=O)(=O)NCc2[nH]nnc2CNC23CC4CC(CC(C4)C2)C3)cc1`: the inhibition entry in [1] and in assay [2] was “inactive” in each case. The inhibition in [4] came to 84%. Also, the IC50 amounted to 2.3 µM in assay [5] (read-out: IC50) and 83 µM in assay [6] (read-out: IC50).

As to `O=S(=O)(NCc1[nH]nnc1CNC1CCCCC1)c1cc(Cl)ccc1Cl`, the inhibition entry in [1] is “inactive”. The inhibition turned out to be 7% in assay [2] and 94% in [4]. For the same molecule, the IC50 in assay [3] (read-out: IC50) is 98 µM; in [5] (read-out: IC50), 0.23 µM; in [6] it was “Not Active”.

For `COCc1nn[nH]c1CNS(=O)(=O)c1ccc(I)cc1`, the inhibition entry in assay [1] was “inactive”. The inhibition in assay [2] was determined as 11%; in [4], 51%. Further, the IC50 entry in assay [3] was “Not Active”; in assay [5] (read-out: IC50) it was 15 µM; in assay [6] (read-out: IC50) it was 169 µM.

Regarding `Cc1ccc(S(=O)(=O)NCc2[nH]nnc2CNC2CCCCC2)cc1`, in assay [1], the inhibition entry was “inactive”. Besides, the inhibition in assay [2] is 2.3%; in [4], 82%. Besides, the IC50 in [3] (read-out: IC50) was 144 µM; in assay [5] (read-out: IC50), 1.5 µM; in assay [6], “Not Active”.

For `CC(=O)OCc1nn[nH]c1CNS(=O)(=O)c1ccc(I)cc1`, the figures for the IC50 in assay [3] (read-out: IC50), in [5] (read-out: IC50) and in assay [6] (read-out: IC50) were 231 µM, 23 µM and 48 µM, respectively.
